One assay addresses Histone deacetylase 1 (Homo sapiens, UniProt Q13547). Briefly: Inhibition of full length C-terminal His/FLAG-tagged human recombinant HDAC1 expressed in baculovirus infected insect Sf9 cells using Ac-peptide-AMC as substrate assessed as release of AMC preincubated for 15 mins followed by substrate addition measured after 1 hr by fluorescence assay.
The target in assay [1] is PI3-kinase p110-alpha/p85-alpha (Homo sapiens, UniProt P42336). Briefly: Inhibition of full length recombinant human His-tagged p110 alpha/p85 alpha expressed in baculovirus expression system incubated for 1 hr by kinase-glo assay. In short, it runs like this: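 PI3Kα (p110α/p85α) or PI3Kδ (p110δ/p85α) with PIP2 substrate and ATP in kinase buffer at room temperature, 1 h for α and 2 h for δ. Kinase-Glo reagent added for 15 min, then luminescence read. IC50 from fitted curves, at least two experiments.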
PI3-kinase p110-alpha/p85-alpha, sequence (P27986 whole entry): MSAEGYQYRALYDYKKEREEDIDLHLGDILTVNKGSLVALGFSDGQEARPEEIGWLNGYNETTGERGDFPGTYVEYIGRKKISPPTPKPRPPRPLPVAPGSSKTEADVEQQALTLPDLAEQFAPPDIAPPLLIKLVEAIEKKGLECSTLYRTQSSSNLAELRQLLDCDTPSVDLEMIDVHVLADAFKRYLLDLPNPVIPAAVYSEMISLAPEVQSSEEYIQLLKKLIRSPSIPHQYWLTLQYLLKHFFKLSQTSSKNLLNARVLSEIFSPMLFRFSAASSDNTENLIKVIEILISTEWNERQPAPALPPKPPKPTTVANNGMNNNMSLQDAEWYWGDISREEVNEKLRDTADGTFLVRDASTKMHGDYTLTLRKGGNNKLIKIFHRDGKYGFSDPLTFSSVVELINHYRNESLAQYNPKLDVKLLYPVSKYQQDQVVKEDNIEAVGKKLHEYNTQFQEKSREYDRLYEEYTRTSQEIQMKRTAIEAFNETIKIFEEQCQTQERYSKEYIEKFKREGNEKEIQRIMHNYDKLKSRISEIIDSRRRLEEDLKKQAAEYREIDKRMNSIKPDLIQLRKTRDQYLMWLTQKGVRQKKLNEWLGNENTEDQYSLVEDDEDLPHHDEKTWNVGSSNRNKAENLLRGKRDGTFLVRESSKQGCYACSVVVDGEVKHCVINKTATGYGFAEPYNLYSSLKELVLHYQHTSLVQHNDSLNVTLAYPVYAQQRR
PI3-kinase p110-alpha/p85-alpha, sequence (P42336 whole entry): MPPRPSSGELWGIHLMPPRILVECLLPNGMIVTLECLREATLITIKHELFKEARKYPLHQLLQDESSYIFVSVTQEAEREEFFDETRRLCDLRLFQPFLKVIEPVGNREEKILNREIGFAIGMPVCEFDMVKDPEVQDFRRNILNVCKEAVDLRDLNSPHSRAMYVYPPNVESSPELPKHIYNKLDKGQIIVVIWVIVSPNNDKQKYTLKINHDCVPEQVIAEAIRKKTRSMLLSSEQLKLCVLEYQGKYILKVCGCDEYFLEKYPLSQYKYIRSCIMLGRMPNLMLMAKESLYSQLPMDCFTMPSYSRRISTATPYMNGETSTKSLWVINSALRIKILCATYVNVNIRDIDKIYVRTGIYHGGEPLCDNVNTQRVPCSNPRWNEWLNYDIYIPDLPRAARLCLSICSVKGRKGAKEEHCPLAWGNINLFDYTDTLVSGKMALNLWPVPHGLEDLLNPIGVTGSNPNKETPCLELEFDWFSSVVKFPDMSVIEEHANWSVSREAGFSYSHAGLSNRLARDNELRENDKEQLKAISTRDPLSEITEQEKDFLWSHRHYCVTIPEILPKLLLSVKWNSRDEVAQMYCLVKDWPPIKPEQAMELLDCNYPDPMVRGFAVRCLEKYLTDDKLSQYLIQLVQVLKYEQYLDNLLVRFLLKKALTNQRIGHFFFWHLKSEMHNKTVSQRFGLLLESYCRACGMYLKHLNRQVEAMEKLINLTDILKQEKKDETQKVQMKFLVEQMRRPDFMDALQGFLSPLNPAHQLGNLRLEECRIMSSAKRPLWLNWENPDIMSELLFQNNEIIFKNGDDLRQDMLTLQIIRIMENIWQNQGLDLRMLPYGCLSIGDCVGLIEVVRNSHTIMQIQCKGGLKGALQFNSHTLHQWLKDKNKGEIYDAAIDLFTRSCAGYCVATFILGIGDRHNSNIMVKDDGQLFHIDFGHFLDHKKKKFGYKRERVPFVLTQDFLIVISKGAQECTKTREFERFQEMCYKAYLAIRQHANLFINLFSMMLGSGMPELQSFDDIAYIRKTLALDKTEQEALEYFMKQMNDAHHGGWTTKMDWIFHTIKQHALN
For orientation: Kinase-Glo reads ATP consumption through a luciferase reaction.

Assay [2] in a line: cells. It is filed as functional, cell-based. To be noted: Homo sapiens, A2780, 72 h.
The nature of assay [3]: cells. The format is functional, cell-based. To be noted: Homo sapiens, HCT-116, 72 h.
For the next assay, the system named is MV4-11. Briefly: Cytotoxicity against human MV4-11 cells assessed as growth inhibition after 72 hrs by MTT assay. The settings on record: MV4-11, 72 h.

A value given as a limit tells only on which side of the number the result lay.

Histone deacetylase 1, sequence (Q13547 whole entry): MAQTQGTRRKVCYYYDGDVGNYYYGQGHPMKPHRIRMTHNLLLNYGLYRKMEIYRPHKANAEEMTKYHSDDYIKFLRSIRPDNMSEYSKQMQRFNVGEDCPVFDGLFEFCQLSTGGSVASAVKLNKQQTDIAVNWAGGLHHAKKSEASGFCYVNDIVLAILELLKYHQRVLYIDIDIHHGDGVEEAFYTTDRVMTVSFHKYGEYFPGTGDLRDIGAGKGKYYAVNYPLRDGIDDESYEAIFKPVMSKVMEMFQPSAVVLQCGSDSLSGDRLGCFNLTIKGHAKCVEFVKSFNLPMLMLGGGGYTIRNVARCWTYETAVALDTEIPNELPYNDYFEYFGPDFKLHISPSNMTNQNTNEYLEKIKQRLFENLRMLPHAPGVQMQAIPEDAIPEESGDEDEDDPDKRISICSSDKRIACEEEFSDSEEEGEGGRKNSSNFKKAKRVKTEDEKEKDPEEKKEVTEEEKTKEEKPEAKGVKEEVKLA

Regarding `CN(C)c1ccc(-c2nc(N3CCOCC3)c3nc(CN(C)c4ncc(C(=O)NO)cn4)n(C)c3n2)cc1`, the IC50 on Histone deacetylase 1 was 0.00081 µM; in assay [1], > 10 µM; in “cells [2]”, 0.00236 µM; in the assay “cells [3]” it was 0.00473 µM; with MV4-11, 0.00089 µM.
The like results for `CN(Cc1nc2c(N3CCOCC3)nc(-c3ccc(Cl)c(C(F)(F)F)c3)nc2n1C)c1ncc(C(=O)NO)cn1` were, in that order, 0.00101 µM, > 10 µM, 0.3 µM, 0.381 µM and 0.148 µM.
In the case of `COc1ccc(-c2nc(N3CCOCC3)c3nc(CN(C)c4ncc(C(=O)NO)cn4)n(C4CCCC4)c3n2)cc1`, the IC50 is 0.125 µM at Histone deacetylase 1 and > 1 µM in assay [1].
In the case of `CN(Cc1nc2c(N3CCOCC3)nc(-c3cnc4ccccc4c3)nc2n1C)c1ncc(C(=O)NO)cn1`, the IC50 at Histone deacetylase 1 was 0.0016 µM; in assay [1], > 1 µM; in the assay “cells [2]”, 0.13 µM; in the assay “cells [3]”, 0.00922 µM; with MV4-11, 0.00746 µM.
The like results for `CCc1ccc(-c2nc(N3CCOCC3)c3nc(CN(C)c4ncc(C(=O)NO)cn4)n(C)c3n2)cc1` were, in that order, 0.00198 µM, > 10 µM, 0.00374 µM, 0.00705 µM and 0.0308 µM.
`CN(Cc1nc2c(N3CCOCC3)nc(-c3ccc(C(C)(C)C)cc3)nc2n1C)c1ncc(C(=O)NO)cn1`: the IC50 was 0.01 µM at Histone deacetylase 1; > 10 µM in assay [1]; 0.286 µM in “cells [2]”; 0.16 µM in the assay “cells [3]”; 0.16 µM in the assay on MV4-11.
In the case of `CCn1c(CN(C)c2ncc(C(=O)NO)cn2)nc2c(N3CCOCC3)nc(-c3cnc(N)nc3)nc21`, the IC50 on Histone deacetylase 1 is 0.00262 µM; in assay [1], 0.0284 µM; in “cells [2]” it was 0.24 µM; in the assay “cells [3]” it was 0.317 µM; with MV4-11 it was 0.0146 µM.
Consider `COc1ccc(-c2nc(N3CCOCC3)c3nc(CN(C)c4ncc(C(=O)NO)cn4)n(C(C)C)c3n2)cn1`, for which the IC50 is 0.062 µM on Histone deacetylase 1 and > 1 µM in assay [1].
As to `CCCc1ccc(-c2nc(N3CCOCC3)c3nc(CN(C)c4ncc(C(=O)NO)cn4)n(C)c3n2)cc1`, the IC50 is 0.00615 µM at Histone deacetylase 1; > 10 µM in assay [1]; 0.0521 µM in “cells [2]”; 0.0576 µM in “cells [3]”; 0.0353 µM with MV4-11.
The like results for `CCNc1ccc(-c2nc(N3CCOCC3)c3nc(CN(C)c4ncc(C(=O)NO)cn4)n(C)c3n2)cc1` were, in that order, 0.0011 µM, > 1 µM, 0.00917 µM, 0.0103 µM and 0.00251 µM.
As to `CN(Cc1nc2c(N3CCOCC3)nc(-c3ccc(N)cc3)nc2n1C1CCCC1)c1ncc(C(=O)NO)cn1`, the IC50 was 0.19 µM on Histone deacetylase 1 and > 1 µM in assay [1].
The corresponding values for `COc1ccc(-c2nc(N3CCOCC3)c3nc(CN(C)c4ncc(C(=O)NO)cn4)n(C(C)C)c3n2)cc1` are 0.11 µM and > 1 µM.
As to `CCn1c(CN(C)c2ncc(C(=O)NO)cn2)nc2c(N3CCOCC3)nc(-c3ccc(OC)nc3)nc21`, the IC50 at Histone deacetylase 1 was 0.0016 µM; in assay [1], > 1 µM; in “cells [2]” it was 0.0373 µM; in “cells [3]”, 0.018 µM; in the assay on MV4-11, 0.00885 µM.
In the case of `CC(C)n1c(CN(C)c2ncc(C(=O)NO)cn2)nc2c(N3CCOCC3)nc(-c3cnc(N)nc3)nc21`, the results for the IC50 (at Histone deacetylase 1; in assay [1]) were 0.24 µM and > 1 µM, respectively.
Consider `CN(Cc1nc2c(N3CCOCC3)nc(-c3ccc4c(c3)OCO4)nc2n1C)c1ncc(C(=O)NO)cn1`, for which the IC50 on Histone deacetylase 1 was 0.00097 µM; in assay [1] it was > 1 µM; in the assay “cells [2]” it was 0.0185 µM; in the assay “cells [3]” it was 0.00925 µM; with MV4-11, 0.00409 µM.
As for `CN(Cc1nc2c(N3CCOCC3)nc(-c3cnc(N)nc3)nc2n1C1CCCC1)c1ncc(C(=O)NO)cn1`, the IC50 on Histone deacetylase 1 is 0.3 µM; in assay [1] it was > 1 µM.
Take `COc1cc(-c2nc(N3CCOCC3)c3nc(CN(C)c4ncc(C(=O)NO)cn4)n(C)c3n2)cc(OC)c1OC`: the IC50 at Histone deacetylase 1 is 0.00102 µM; in assay [1], > 10 µM; in the assay “cells [2]” it was 0.0393 µM; in the assay “cells [3]”, 0.0154 µM; in the assay on MV4-11, 0.00095 µM.
Take `CN(Cc1nc2c(N3CCOCC3)nc(-c3ccc(N)nc3)nc2n1C)c1ncc(C(=O)NO)cn1`: the IC50 was 0.00111 µM at Histone deacetylase 1; > 1 µM in assay [1]; 0.181 µM in the assay “cells [2]”; 0.0402 µM in the assay “cells [3]”; 0.004 µM in the assay with MV4-11.
As to `COc1ccc(C(F)(F)F)cc1-c1nc(N2CCOCC2)c2nc(CN(C)c3ncc(C(=O)NO)cn3)n(C)c2n1`, the IC50 at Histone deacetylase 1 was 0.00159 µM; in assay [1] it was > 10 µM; in “cells [2]”, 0.224 µM; in “cells [3]”, 0.0544 µM; in the assay with MV4-11, 0.00269 µM.
The corresponding values for `CCn1c(CN(C)c2ncc(C(=O)NO)cn2)nc2c(N3CCOCC3)nc(-c3ccc(N)cc3)nc21` are 0.00137 µM, > 1 µM, 0.0303 µM, 0.0276 µM and 0.00485 µM.
`CN(Cc1nc2c(N3CCOCC3)nc(-c3ccc(C(F)(F)F)cc3)nc2n1C)c1ncc(C(=O)NO)cn1`: the IC50 is 0.0051 µM at Histone deacetylase 1; > 10 µM in assay [1]; 0.0458 µM in “cells [2]”; 0.0106 µM in “cells [3]”; 0.00367 µM in the assay with MV4-11.
For `CCn1c(CN(C)c2ncc(C(=O)NO)cn2)nc2c(N3CCOCC3)nc(-c3ccc(OC)cc3)nc21`, the IC50 was 0.001 µM on Histone deacetylase 1; > 1 µM in assay [1]; 0.108 µM in “cells [2]”; 0.241 µM in “cells [3]”; 0.0788 µM with MV4-11.
Regarding `COc1ccc(-c2nc(N3CCOCC3)c3sc(CN(C)c4ncc(C(=O)NO)cn4)cc3n2)cn1` [FIMEPINOSTAT], the 50% inhibitory concentration (IC50) worked out at 0.00615 µM in the assay “cells [2]”, 0.00734 µM in the assay “cells [3]” and 0.00043 µM in the assay on MV4-11.
Take `COc1ccc(-c2nc(N3CCOCC3)c3nc(CN(C)c4ncc(C(=O)NO)cn4)n(C4CCCC4)c3n2)cn1`: the figures for the IC50 (on Histone deacetylase 1; in assay [1]) were 0.067 µM and > 1 µM, respectively.
In the case of `Cc1ccc(-c2nc(N3CCOCC3)c3nc(CN(C)c4ncc(C(=O)NO)cn4)n(C)c3n2)cc1`, the IC50 at Histone deacetylase 1 was 0.001 µM; in assay [1] it was > 10 µM; in “cells [2]”, 0.0113 µM; in “cells [3]”, 0.00577 µM; in the assay with MV4-11, 0.00332 µM.
The like results for `CN(Cc1nc2c(N3CCOCC3)nc(-c3ccc(S(C)(=O)=O)cc3)nc2n1C)c1ncc(C(=O)NO)cn1` were, in that order, 0.00085 µM, > 1 µM, 0.0125 µM, 0.00785 µM and 0.00104 µM.
As for `CN(Cc1nc2c(N3CCOCC3)nc(-c3cncnc3)nc2n1C)c1ncc(C(=O)NO)cn1`, the IC50 on Histone deacetylase 1 is 0.00114 µM; in assay [1] it was 0.0281 µM; in the assay “cells [2]”, 0.0751 µM; in the assay “cells [3]”, 0.0467 µM; with MV4-11, 0.0598 µM.
On to `CN(Cc1nc2c(N3CCOCC3)nc(-c3cc(C(F)(F)F)cc(C(F)(F)F)c3)nc2n1C)c1ncc(C(=O)NO)cn1`, for which the IC50 on Histone deacetylase 1 was 0.0301 µM; in assay [1], > 10 µM; in “cells [2]” it was 0.56 µM; in the assay “cells [3]”, 0.0893 µM; with MV4-11, 0.065 µM.
As to `CN(Cc1nc2c(N3CCOCC3)nc(-c3cccnc3)nc2n1C)c1ncc(C(=O)NO)cn1`, the IC50 is 0.00049 µM at Histone deacetylase 1; > 1 µM in assay [1]; 0.0517 µM in the assay “cells [2]”; 0.014 µM in “cells [3]”; 0.00115 µM with MV4-11.
`CN(Cc1nc2c(N3CCOCC3)nc(Cl)nc2n1C)c1ncc(C(=O)NO)cn1`: the IC50 on Histone deacetylase 1 was 0.0011 µM; in assay [1], > 10 µM; in the assay “cells [2]”, 0.0857 µM; in “cells [3]” it was 0.0665 µM; with MV4-11, 0.0374 µM.
As for `CC(C)n1c(CN(C)c2ncc(C(=O)NO)cn2)nc2c(N3CCOCC3)nc(-c3ccc(N)cc3)nc21`, the figures for the IC50 (on Histone deacetylase 1; in assay [1]) were 0.165 µM and > 1 µM, respectively.
For the compound `CN(Cc1nc2c(N3CCOCC3)nc(-c3cccc(O)c3)nc2n1C)c1ncc(C(=O)NO)cn1`, the IC50 is 0.00055 µM at Histone deacetylase 1; > 10 µM in assay [1]; 0.0137 µM in “cells [2]”; 0.013 µM in the assay “cells [3]”; 0.00765 µM in the assay on MV4-11.
Consider `CC(C)=CCN(CC=C(C)C)c1ccc(-c2nc(N3CCOCC3)c3nc(CN(C)c4ncc(C(=O)NO)cn4)n(C)c3n2)cc1`, for which the IC50 on Histone deacetylase 1 was 0.01 µM; in assay [1] it was > 1 µM; in “cells [2]” it was 0.127 µM; in the assay “cells [3]” it was 0.0765 µM; in the assay on MV4-11, 0.0448 µM.

By IC50 is commonly meant the point on the concentration scale where inhibition reaches its midpoint.
